These results are taken from ChEMBL document CHEMBL1914320, “C4-alkylthiols with activity against Moraxella catarrhalis and Mycobacterium tuberculosis” (Bioorg Med Chem, 2011).

The test system of assay [1] is Enterococcus faecalis. Briefly: Antibacterial activity against non-beta-lactamase producing Enterococcus faecalis ATCC 29212 after 48 hrs by microdilution broth method. In kind it is functional, organism-based. An outline of the steps:
(§1)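 Broth microdilution followed CLSI guidelines. Compound was dissolved in 95% ethanol, diluted at least 10-fold into Mueller-Hinton broth, then serially two-fold diluted from 500 to 15.6 μg/mL. Actively growing culture was added at 5 × 10^5 cells/mL. Plates ran 48 h at 37 °C, scored for visible growth at 24 and 48 h. MIC was the lowest concentration without growth. For MBC, 10 μL from each clear well was plated on MH agar. Controls were ethanol and penicillin. Triplicate.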
(In general: Dilution methods test growth across graded concentrations, often in twofold steps.)

The subject of assay [2] is Pseudomonas aeruginosa. The assay is described as follows: Antibacterial activity against non-beta-lactamase producing Pseudomonas aeruginosa ATCC 27853 after 48 hrs by microdilution broth method. It is filed as functional, organism-based. An outline of the steps: as §1
For assay [3], the system named is Moraxella catarrhalis. Briefly: Antibacterial activity against beta-lactamase producing Moraxella catarrhalis isolate 2 at 10 ug/disc after overnight incubation by disc diffusion assay. The settings on record: for zone of inhibition at 10 µg/disc: read-out: IZ. It is filed as functional. An outline of the steps:
(§2)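 Isolates were held at −80 °C. Five colonies were suspended in Mueller-Hinton broth to a 0.5 McFarland density and swabbed onto MH agar. Discs carried 10 μg compound, applied in methanol and dried at room temperature. Plates were incubated overnight at 37 °C, and the zone of inhibition was measured in mm from the disc edge. Controls were methanol-only and penicillin discs. Run blinded, in triplicate.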
A general note: In agar diffusion tests the substance spreads into inoculated agar from a disc or well.

The test system of assay [4] is Moraxella catarrhalis. Briefly: Antibacterial activity against beta-lactamase producing Moraxella catarrhalis isolate 3 at 10 ug/disc after overnight incubation by disc diffusion assay. It is filed as functional. An outline of the steps:
as §2

The test system of assay [5] is Moraxella catarrhalis. The assay is described as follows: Antibacterial activity against beta-lactamase producing Moraxella catarrhalis isolate 6 at 500 ug/ml after overnight incubation by disc diffusion assay. In kind it is functional, organism-based.
The subject of assay [6] is Moraxella catarrhalis. Briefly: Antibacterial activity against beta-lactamase producing Moraxella catarrhalis isolate 4 at 500 ug/ml after overnight incubation by disc diffusion assay. It is filed as functional, organism-based.
Assay [7] concerns Staphylococcus aureus. Briefly: Antibacterial activity against non-beta-lactamase producing Staphylococcus aureus ATCC 25923 after 48 hrs by microdilution broth method. It is filed as functional, organism-based. An outline of the steps:
as §1

The subject of assay [8] is Escherichia coli. Briefly: Antibacterial activity against non-beta-lactamase producing Escherichia coli ATCC 25922 at 10 ug/disc after overnight incubation by disc diffusion assay. It is filed as functional, organism-based. The procedure, abridged:
as §2

The test system of assay [9] is Moraxella catarrhalis. The assay is described as follows: Antibacterial activity against beta-lactamase producing Moraxella catarrhalis isolate 5 at 10 ug/disc after overnight incubation by disc diffusion assay. It is filed as functional. The settings on record: for zone of inhibition at 10 µg/disc: read-out: IZ. An outline of the steps: as §2
Assay [10] has as its system Pseudomonas aeruginosa. The assay is described as follows: Antibacterial activity against non-beta-lactamase producing Pseudomonas aeruginosa ATCC 27853 at 10 ug/disc after overnight incubation by disc diffusion assay. In kind it is functional, organism-based. An outline of the steps:
as §2

The test system of assay [11] is Moraxella catarrhalis. Briefly: Antibacterial activity against beta-lactamase producing Moraxella catarrhalis isolate 2 at 500 ug/ml after overnight incubation by disc diffusion assay. It is filed as functional, organism-based.
Assay [12] concerns Enterococcus faecalis. Briefly: Antibacterial activity against non-beta-lactamase producing Enterococcus faecalis ATCC 29212 at 10 ug/disc after overnight incubation by disc diffusion assay. It is filed as functional, organism-based. An outline of the steps:
as §2

The subject of assay [13] is Moraxella catarrhalis. Briefly: Antibacterial activity against beta-lactamase producing Moraxella catarrhalis isolate 3 at 500 ug/ml after overnight incubation by disc diffusion assay. In kind it is functional, organism-based.
The test system of assay [14] is Moraxella catarrhalis. Briefly: Antibacterial activity against beta-lactamase producing Moraxella catarrhalis isolate 4 at 10 ug/disc after overnight incubation by disc diffusion assay. It is filed as functional. The settings on record: for zone of inhibition at 10 µg/disc: read-out: IZ. The procedure, abridged:
as §2

For assay [15], the system named is Staphylococcus aureus. Briefly: Antibacterial activity against non-beta-lactamase producing Staphylococcus aureus ATCC 25923 at 10 ug/disc after overnight incubation by disc diffusion assay. It is filed as functional, organism-based. An outline of the steps: as §2
Assay [16] concerns Moraxella catarrhalis. The assay is described as follows: Antibacterial activity against beta-lactamase producing Moraxella catarrhalis isolate 5 at 500 ug/ml after overnight incubation by disc diffusion assay. In kind it is functional, organism-based.
The test system of assay [17] is Moraxella catarrhalis. The assay is described as follows: Antibacterial activity against beta-lactamase producing Moraxella catarrhalis isolate 1 at 10 ug/disc after overnight incubation by disc diffusion assay. In kind it is functional. The settings on record: for zone of inhibition at 10 µg/disc: read-out: IZ. The procedure, abridged: as §2
Assay [18] relates to Mycobacterium tuberculosis. The assay is described as follows: Antimycobacterial activity against wild type Mycobacterium tuberculosis H37Rv at 200 ug/ml by Alamar blue assay. In kind it is functional, organism-based.
Assay [19] deals with Escherichia coli. The assay is described as follows: Antibacterial activity against non-beta-lactamase producing Escherichia coli ATCC 25922 after 48 hrs by microdilution broth method. In kind it is functional, organism-based. An outline of the steps:
as §1

Active and inactive are the calls of the source. The calls are words filed in the database; no cut-off is given here.

As for `CCOC(=O)CN1C(=O)C(OC)C1C(C)(C)SSC` (racemic), the result in assay [1], in [2], in [7], in [8], in assay [10] and in assay [12] was inactive. Also, the result in assay [15] and in assay [19] was inactive. Further, the “inhibition zone (IZ)” value in assay [3], in assay [4], in [9], in assay [14] and in [17] was “inactive” in each case. For the same compound, the “antibacterial activity (active/not active)” value in assay [5], in [6], in [11], in [13] and in assay [16] was “Active” throughout. Besides, the “antimycobacterial activity (active/not active)” value in assay [18] is “Active”.

`O=C1CC(Sc2cccs2)N1S(=O)(=O)O` (racemic): the result in assay [1], in [2], in assay [7], in assay [8], in assay [10] and in assay [12] was inactive. Also, the result in assay [15] and in [19] was inactive. For the same compound, the “inhibition zone (IZ)” value in assay [3], in [4], in [9], in assay [14] and in assay [17] was “inactive” throughout. The “antibacterial activity (active/not active)” value in assay [5], in [6], in assay [11], in [13] and in [16] was “Active” each time. The “antimycobacterial activity (active/not active)” value in [18] was “Active”.

Turning to `O=C1CC(SCCCO)N1` (racemic), the outcome in assay [1], in assay [2], in assay [7], in assay [8], in [10] and in assay [12] was inactive. Moreover, the outcome in assay [15] and in assay [19] was inactive. Besides, the “antibacterial activity (active/not active)” value in assay [5], in assay [6], in assay [11], in assay [13] and in assay [16] was “inactive” in each case. Also, the “antimycobacterial activity (active/not active)” value in [18] is “inactive”.

In the case of `CCOC(=O)CN1C(=O)C(OC)C1C(S)(CC)CC` (racemic), the result in [1], in [2], in assay [7], in [8], in [10] and in assay [12] was inactive. The result in assay [15] and in assay [19] was inactive. Also, the “antibacterial activity (active/not active)” value in [5], in [6], in assay [11], in assay [13] and in assay [16] was “inactive” each time. The “antimycobacterial activity (active/not active)” value in assay [18] was “inactive”.

`CCC(C=O)(CC)SSC(C=O)(CC)CC`: the result in assay [1], in [2], in assay [7], in [8], in assay [10] and in [12] was inactive. Besides, the outcome in assay [15] and in assay [19] was inactive. The zone of inhibition at 10 µg/disc in assay [3] was 10 mm; in assay [9], 10 mm; in [14], 5 mm; in assay [17] it was 10 mm. For the same compound, the “inhibition zone (IZ)” value in assay [4] was “inactive”.

Consider `Nc1ccc(SC2CC(=O)N2)cc1` (racemic), for which the outcome in [1], in assay [2], in assay [7], in assay [8], in assay [10] and in [12] was inactive. The result in assay [15] and in [19] was inactive. The “antibacterial activity (active/not active)” value in [5], in assay [6], in [11], in assay [13] and in assay [16] was “Active” each time. Moreover, the “antimycobacterial activity (active/not active)” value in [18] was “Active”.

Take `O=C1CC(Sc2ccc(S)cc2)N1S(=O)(=O)O` (racemic): the result in [1], in [2], in assay [7], in [8], in assay [10] and in assay [12] was inactive. Moreover, the result in assay [15] and in assay [19] was inactive. Also, the “antibacterial activity (active/not active)” value in assay [5], in assay [6], in assay [11], in assay [13] and in assay [16] was “Active” in each case. Also, in assay [18], the “antimycobacterial activity (active/not active)” value is “Active”.

`CCC(S)(CC)CO`: the outcome in [1], in assay [2], in assay [7], in [8], in assay [10] and in assay [12] was inactive. The result in assay [15] and in assay [19] was inactive. For the same compound, the zone of inhibition at 10 µg/disc worked out at 3 mm in assay [3], 12 mm in assay [9], 3 mm in assay [14] and 5 mm in [17]. Besides, the “inhibition zone (IZ)” value in assay [4] is “inactive”.

Turning to `O=C1CC(Sc2ccccc2)N1S(=O)(=O)O` (racemic), the outcome in assay [1], in assay [2], in assay [7], in [8], in [10] and in assay [12] was inactive. Besides, the outcome in [15] and in [19] was inactive. For the same compound, the “inhibition zone (IZ)” value in assay [3], in assay [4], in assay [9], in assay [14] and in assay [17] was “inactive” in each case.

Take `O=C1CC(SCCO)N1` (racemic): the result in [1], in [2], in [7], in [8], in assay [10] and in [12] was inactive. The result in assay [15] and in assay [19] was inactive. In addition, the “antibacterial activity (active/not active)” value in assay [5], in assay [6], in [11], in assay [13] and in assay [16] was “inactive” each time. For the same compound, in assay [18], the “antimycobacterial activity (active/not active)” value is “inactive”.
